Experimental data reported in ChEMBL document CHEMBL1139357, “Synthesis and anti-hepatitis B virus and anti-hepatitis C virus activities of 7-deazaneplanocin A analogues in vitro” (J Med Chem, 2009).

What was measured:
[1] = tested on: Hepatitis B virus; assay: Antiviral activity against HBV in human HepG2(2.2.15) cells assessed as extracellular HBV virion DNA level after 24 hrs; format: functional, organism-based; conditions: HepG2 2.2.15, 24 h
Method in brief: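 Confluent HBV-producing 2.2.15 cell cultures were given nine consecutive daily doses of compound. Extracellular HBV DNA was measured by quantitative blot hybridization 24 h after the last dose. Cytotoxicity was read by neutral red uptake 24 h after the last dose.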

[2] = tested on: Hepatitis B virus; assay: Antiviral activity against HBV in human HepG2(2.2.15) cells assessed as replication intermediates after 24 hrs; format: functional, organism-based; conditions: HepG2 2.2.15, 24 h
Method in brief: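 Confluent 2.2.15 cultures in 96-well format given nine consecutive daily doses; HBV DNA quantified by blot hybridization 24 h after the last treatment.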

[3] = Cytotoxicity against human HepG2(2.2.15) cells assessed as uptake of neutral red dye after 24 hrs; format: cell-based; conditions: HepG2 2.2.15, 24 h
Method in brief: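 2.2.15 cells, confluent, dosed daily for nine consecutive days; cytotoxicity by neutral red dye uptake 24 h after the last treatment.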

[4] = tested on: Hepatitis B virus; assay: Antiviral activity against lamivudine-resistant wild type HBV in human Huh7 cells after 4 days by intracellular HBV DNA replication assay; format: functional, organism-based; conditions: Huh-7, 96 h
Method in brief: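 Transient transfection of HBV into cells, 5-day assay; compounds applied for 4 days, then intracellular HBV DNA replication intermediates quantified by Southern blot hybridization to derive EC50.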

[5] = tested on: Hepatitis B virus; assay: Antiviral activity against lamivudine-resistant HBV reverse transcriptase L180M mutant in human Huh7 cells after 4 days by intracellular HBV DNA replication assay; format: functional, organism-based; conditions: Huh-7, 96 h
Method in brief: (§1)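 In a 5-day transient transfection assay, cells expressed wild-type or lamivudine- or adefovir-resistant HBV mutants. After 4 days of drug treatment, intracellular HBV DNA replication intermediates were quantified by Southern blot hybridization.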

[6] = tested on: Hepatitis B virus; assay: Antiviral activity against lamivudine-resistant HBV reverse transcriptase LM/reverse transcriptase MV double mutant in human Huh7 cells after 4 days by intracellular HBV DNA replication assay; format: functional, organism-based; conditions: Huh-7, 96 h; method in brief: as §1
[7] = tested on: Hepatitis B virus; assay: Antiviral activity against lamivudine-resistant HBV reverse transcriptase M204I mutant in human Huh7 cells after 4 days by intracellular HBV DNA replication assay; format: functional, organism-based; conditions: Huh-7, 96 h; method in brief: as §1
[8] = tested on: Hepatitis B virus; assay: Antiviral activity against lamivudine-resistant HBV reverse transcriptase M204V mutant in human Huh7 cells after 4 days by intracellular HBV DNA replication assay; format: functional, organism-based; conditions: Huh-7, 96 h; method in brief: as §1
[9] = tested on: Hepatitis B virus; assay: Antiviral activity against lamivudine-resistant HBV reverse transcriptase 236T mutant in human Huh7 cells after 4 days by intracellular HBV DNA replication assay; format: functional, organism-based; conditions: Huh-7, 96 h; method in brief: as §1
[10] = tested on: Hepatitis B virus; assay: Antiviral activity against adefovir-resistant wild type HBV in human Huh7 cells after 4 days by intracellular HBV DNA replication assay; format: functional, organism-based; conditions: Huh-7, 96 h; method in brief: as §1
[11] = tested on: Hepatitis B virus; assay: Antiviral activity against adefovir-resistant HBV reverse transcriptase L180M mutant in human Huh7 cells after 4 days by intracellular HBV DNA replication assay; format: functional, organism-based; conditions: Huh-7, 96 h; method in brief: as §1
[12] = tested on: Hepatitis B virus; assay: Antiviral activity against adefovir-resistant HBV reverse transcriptase LM/reverse transcriptase MV double mutant in human Huh7 cells after 4 days by intracellular HBV DNA replication assay; format: functional, organism-based; conditions: Huh-7, 96 h; method in brief: as §1
[13] = tested on: Hepatitis B virus; assay: Antiviral activity against adefovir-resistant HBV reverse transcriptase M204I mutant in human Huh7 cells after 4 days by intracellular HBV DNA replication assay; format: functional, organism-based; conditions: Huh-7, 96 h; method in brief: as §1
[14] = tested on: Hepatitis B virus; assay: Antiviral activity against adefovir-resistant HBV reverse transcriptase M204V mutant in human Huh7 cells after 4 days by intracellular HBV DNA replication assay; format: functional, organism-based; conditions: Huh-7, 96 h; method in brief: as §1
[15] = tested on: Hepatitis B virus; assay: Antiviral activity against adefovir-resistant HBV reverse transcriptase 236T mutant in human Huh7 cells after 4 days by intracellular HBV DNA replication assay; format: functional, organism-based; conditions: Huh-7, 96 h; method in brief: as §1
[16] = tested on: Hepatitis C virus; assay: Antiviral activity against HCV in ET cells assessed as activity of luciferase reporter at 20 uM by subgenomic RNA replicon assay; format: functional, Hepacivirus hominis
Method in brief: (§2)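 ET replicon cells (dicistronic HCV replicon with firefly luciferase, three adaptive mutations) seeded at 5000/well overnight in DMEM without G418; serial compound dilutions added, 3 days incubation, luciferase read by Steady-Glo. Four replicates per point; EC50 is 50% luciferase inhibition. Marginal actives given as percent inhibition versus control at 20 µM.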

[17] = Cytotoxicity against ET cells at 20uM; format: cell-based
Method in brief: (§3)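 ET replicon cells seeded at 5000/well overnight without G418; serially diluted compound for 3 days; viability by tetrazolium-based CytoTox-1 proliferation assay. Four replicates; IC50 is the concentration cutting viability by 50%. Weak compounds given as percent of control at 20 µM.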

[18] = tested on: Hepatitis C virus; assay: Antiviral activity against HCV in human Huh7 cells assessed as reduction of viral level after 5 days by RNA subgenomic replicon assay; format: functional, organism-based, Hepacivirus hominis; conditions: Huh-7, 120 h
Method in brief: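 Huh-7 clone B subgenomic replicon cells seeded at 3000/well, compounds added in duplicate at two dilutions right after seeding; 5 days at 37 °C, 5% CO2. Total RNA isolated; replicon RNA and rRNA control amplified by multiplex one-step real-time RT-PCR. Activity as ΔCt versus no-drug control; EC50/EC90 for 50%/90% reduction.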

[19] = Cytotoxicity against human Huh7 cells assessed as rRNA level after 5 days; format: cell-based; conditions: huh-7, 120 h
Method in brief: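 Huh-7 cells carrying a subgenomic HCV replicon (clone B) were seeded at 3000 cells/well. Compound was added in duplicate at two dilutions right after seeding, then cells were incubated 5 days at 37 °C, 5% CO2. Total RNA was isolated, and replicon RNA and an rRNA internal control were co-amplified by one-step multiplex real-time RT-PCR.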

[20] = tested on: Hepatitis C virus; assay: Antiviral activity against HCV in ET cells assessed as activity of luciferase reporter by subgenomic RNA replicon assay; format: functional, organism-based, Hepacivirus hominis; method in brief: as §2
[21] = Cytotoxicity against ET cells; format: cell-based; conditions: for IC50: ET; method in brief: as §3
[22] = Selectivity index, EC50 for HCV to IC50 for ET cells; format: functional
Method in brief: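 SI50 from ET replicon luciferase EC50 (3-day assay) and CytoTox-1 viability IC50, each averaged from four replicates.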

Nc1ccn([C@@H]2CS[C@H](CO)O2)c(=O)n1 [LAMIVUDINE]
EC50 [1]: 0.048 µM
EC50 [2]: 0.15 µM
IC50 [3]: > 2000 µM
EC50 [4]: 0.2 µM
EC50 [5]: 10 µM
EC50 [6]: > 100 µM
EC50 [7]: > 100 µM
EC50 [8]: > 100 µM
EC50 [9]: 0.3 µM
EC50 [10]: 1.3 µM
EC50 [11]: 1.6 µM
EC50 [12]: 1.6 µM
EC50 [13]: 1.8 µM
EC50 [14]: 1.5 µM
EC50 [15]: 7.7 µM

C=Cc1cn([C@@H]2C=C(CO)[C@@H](O)[C@H]2O)c2ncnc(N)c12
Activity [16]: 49.2%
Activity [17]: 99.7%
EC50 [1]: 3.3 µM
EC50 [2]: 10 µM
IC50 [3]: > 300 µM

N#Cc1cn([C@@H]2C=C(CO)[C@@H](O)[C@H]2O)c2ncnc(N)c12
Activity [16]: 0.5%
Activity [17]: 103.3%
EC50 [1]: > 10 µM
IC50 [3]: > 300 µM

C[C@@]1(O)[C@H](O)[C@@H](CO)O[C@H]1n1ccc(N)nc1=O
EC50 [18]: 3.5 µM
EC90 [18]: 11 µM
CC50 [19]: > 50 µM

Nc1ccn([C@@H]2O[C@H](CO)[C@@H](O)[C@]2(O)F)c(=O)n1
EC50 [18]: 1.7 µM
EC90 [18]: 5.3 µM
CC50 [19]: > 50 µM

Nc1ncnc2c1c(Cl)cn2[C@@H]1C=C(CO)[C@@H](O)[C@H]1O
EC50 [20]: 14.7 µM
IC50 [21]: 50.1 µM
EC50 [1]: > 10 µM
IC50 [3]: > 300 µM

Nc1ncnc2c1c(Br)cn2[C@@H]1C=C(CO)[C@@H](O)[C@H]1O
EC50 [20]: 16.7 µM
IC50 [21]: 41.7 µM
EC50 [1]: > 10 µM
IC50 [3]: > 300 µM

Nc1ncnc2c1c([N+](=O)[O-])cn2[C@@H]1C=C(CO)[C@@H](O)[C@H]1O
Activity [17]: 101.5%
EC50 [1]: > 10 µM
IC50 [3]: > 300 µM

Nc1ncnc2c1c(F)cn2[C@@H]1C=C(CO)[C@@H](O)[C@H]1O
Activity [16]: 9.5%
Activity ([21]; et): 112.7%
EC50 [1]: > 10 µM
IC50 [3]: > 300 µM

C[C@@]1(O)[C@H](O)[C@@H](CO)O[C@H]1n1cnc2c(N)ncnc21
EC50 [20]: 0.15 µM
IC50 [21]: > 10 µM
Ratio [22]: > 66.7

C#Cc1cn([C@@H]2C=C(CO)[C@@H](O)[C@H]2O)c2ncnc(N)c12
EC50 [20]: 20.1 µM
IC50 [21]: 48.9 µM
EC50 [1]: 0.32 µM
EC50 [2]: 1.8 µM
IC50 [3]: > 300 µM

NC(=O)c1cn([C@@H]2C=C(CO)[C@@H](O)[C@H]2O)c2ncnc(N)c12
EC50 [20]: 1.8 µM
IC50 [21]: 11.8 µM
EC50 [1]: > 10 µM
IC50 [3]: 300 µM

Nc1ncnc2c1c(I)cn2[C@@H]1C=C(CO)[C@@H](O)[C@H]1O
EC50 [20]: 2.1 µM
IC50 [21]: 15 µM
EC50 [1]: 0.43 µM
EC50 [2]: 1.6 µM
IC50 [3]: > 300 µM

Nc1ncnc2c1ncn2CCOCP(=O)(O)O [ADEFOVIR]
EC50 [10]: 1.3 µM
EC50 [11]: 1.6 µM
EC50 [12]: 1.6 µM
EC50 [13]: 1.8 µM
EC50 [14]: 1.5 µM
EC50 [15]: 7.7 µM
